Assay [1] relates to Plasmodium falciparum. Briefly: In vitro activity against Plasmodium falciparum D6. It counts as functional, organism-based. Put shortly: (§1)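 Test compounds dissolved in DMSO and serially diluted in culture medium. Erythrocytes at 0.25 to 0.5% parasitemia added in 96-well microdilution plates to a final hematocrit of 1.5%. Activity indexed by inhibition of [3H]hypoxanthine uptake. IC50 derived from this uptake.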

Assay [2] deals with Plasmodium falciparum. Briefly: In vitro activity against Plasmodium falciparum W-2. It counts as functional, organism-based. The essentials: as §1
Assay [3] deals with Plasmodium berghei. Put plainly: In vivo antimalarial activity against Plasmodium berghei infected mice (Mus musculus) at 160 mg/kg. It counts as functional.
Assay [4] relates to Plasmodium berghei. Put plainly: In vivo antimalarial activity against Plasmodium berghei infected mice (Mus musculus) at 40 mg/kg. It counts as functional.
Assay [5] relates to Plasmodium berghei. Put plainly: In vivo antimalarial activity against Plasmodium berghei infected mice (Mus musculus) at 640 mg/kg. It counts as functional.
Assay [6] can be described thus: Resistance index was measured as the ratio of IC50 of Plasmodium falciparum W-2 clone / IC50 of P. falciparum D-6 clone. Format: functional. The essentials: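 P. falciparum clones D-6 (mefloquine-resistant) and W-2 (CQ-, pyrimethamine-, sulfadoxine- and quinine-resistant) were tested in parallel. Compounds were dissolved in DMSO and serially diluted in culture medium. Infected erythrocytes at 0.25–0.5% parasitemia were added to a final 1.5% hematocrit. IC50 for each clone came from inhibition of tritiated hypoxanthine uptake, and the index is IC50(W-2)/IC50(D-6).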

The test system of assay [7] is Plasmodium berghei. Briefly: In vivo antimalarial activity against Plasmodium berghei infected mice (Mus musculus) at 640 mg/kg; C-1. Set-up: dose 640 mg/kg. Format: functional, organism-based.
For assay [8], the system named is Plasmodium berghei. Briefly: In vivo antimalarial activity against Plasmodium berghei infected mice (Mus musculus) at 640 mg/kg; Skin lesions at injection site. Format: functional, organism-based. Further details: dose 640 mg/kg. Conditions: Skin of body. The essentials:
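P. berghei (KBG 173) infected male mice, 5 per dose, given a single subcutaneous dose 3 days post-infection. Injection sites examined for skin lesions.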

The subject of assay [9] is Plasmodium berghei. Briefly: In vivo antimalarial activity against Plasmodium berghei infected mice (Mus musculus) at 320 mg/kg.

pIC50: −log10 of the molar value.

Turning to `Clc1ccc2c(NCCCCCCNc3ccnc4cc(Cl)ccc34)ccnc2c1`, the pIC50 was 7.68 in the assay on Plasmodium falciparum [1] and 7.64 with Plasmodium falciparum [2]. The T-C with Plasmodium berghei [3] was 3.9 days; in the assay on Plasmodium berghei [4] it was 0.4 days; with Plasmodium berghei [5], more than 60 days. Also, the Resistance index in assay [6] was 1.1.
`Clc1ccc2c(NCCCCCNc3ccnc4cc(Cl)ccc34)ccnc2c1`: the pIC50 is 8.60 in the assay on Plasmodium falciparum [1] and 8.42 in the assay with Plasmodium falciparum [2]. Moreover, the T-C with Plasmodium berghei [3] was 5.1 days; in the assay on Plasmodium berghei [4] it was 1 days; in the assay with Plasmodium berghei [5], more than 60 days. The Resistance index in assay [6] was found to be 1.5.
With `Clc1ccc2c(NCCCCCCCCNc3ccnc4cc(Cl)ccc34)ccnc2c1`, the negative-log IC50 (pIC50) is 8.25 with Plasmodium falciparum [1] and 8.51 with Plasmodium falciparum [2]. For the same compound, the T-C in the assay on Plasmodium berghei [3] is 1 days; with Plasmodium berghei [4], -0.2 days; with Plasmodium berghei [7] it was “Curative-1”. For the same compound, the Resistance index in assay [6] turned out to be 0.6.
For `Clc1ccc2c(N3CCN(CCCN4CCN(c5ccnc6cc(Cl)ccc56)CC4)CC3)ccnc2c1` [PIPERAQUINE], the results for the pIC50 with Plasmodium falciparum [1] and in the assay with Plasmodium falciparum [2] were 8.08 and 7.80, respectively. Moreover, the Resistance index in assay [6] is 1.9.
Consider `Clc1ccc2c(NCCCCCCCCCNc3ccnc4cc(Cl)ccc34)ccnc2c1`, for which the pIC50 in the assay on Plasmodium falciparum [1] is 8.52; with Plasmodium falciparum [2], 8.64. In addition, the T-C in the assay with Plasmodium berghei [3] was 7.4 days; with Plasmodium berghei [4], 3.1 days; with Plasmodium berghei [8], “Lesions 15A”. Further, the Resistance index in [6] stood at 0.8.
`Clc1ccc2c(NC3CCCCC3Nc3ccnc4cc(Cl)ccc34)ccnc2c1` (configuration not stated): the pIC50 in the assay on Plasmodium falciparum [1] is 9.00; with Plasmodium falciparum [2], 8.85. Further, the T-C is more than 60 days with Plasmodium berghei [3], 8.5 days with Plasmodium berghei [4] and more than 60 days in the assay with Plasmodium berghei [9]. The Resistance index in assay [6] is 1.4.
Regarding `Clc1ccc2c(NCCCCCCCCCCCCNc3ccnc4cc(Cl)ccc34)ccnc2c1`, the values for the pIC50 in the assay with Plasmodium falciparum [1] and with Plasmodium falciparum [2] were 7.22 and 7.51, respectively. Also, the T-C in the assay with Plasmodium berghei [3] was -0.2 days; in the assay on Plasmodium berghei [4] it was 0 days; in the assay on Plasmodium berghei [5] it was 0 days. In addition, the Resistance index in assay [6] was 0.5.
For `CC(CCCNc1ccnc2cc(Cl)ccc12)CNc1ccnc2cc(Cl)ccc12` (configuration not stated), the results for the pIC50 in the assay on Plasmodium falciparum [1] and in the assay on Plasmodium falciparum [2] were 8.57 and 8.52, respectively. Moreover, the values for the T-C in the assay on Plasmodium berghei [3], in the assay with Plasmodium berghei [4] and in the assay with Plasmodium berghei [5] were 3.6 days, 1.2 days and more than 60 days, respectively. Further, in assay [6], the Resistance index turned out to be 1.1.
As for `Clc1ccc2c(NCCCCCCCCCCNc3ccnc4cc(Cl)ccc34)ccnc2c1`, the figures for the pIC50 with Plasmodium falciparum [1] and in the assay on Plasmodium falciparum [2] were 8.24 and 8.47, respectively. Further, the T-C with Plasmodium berghei [3] was found to be 0.2 days; with Plasmodium berghei [4] it was 0.2 days; in the assay on Plasmodium berghei [5], 0.6 days. Besides, the Resistance index in assay [6] was 0.6.
`CC(CNc1ccnc2cc(Cl)ccc12)Nc1ccnc2cc(Cl)ccc12` (configuration not stated): the pIC50 in the assay on Plasmodium falciparum [1] is 8.46; in the assay on Plasmodium falciparum [2], 8.41. For the same compound, the T-C is 5.7 days in the assay with Plasmodium berghei [3], 3.4 days with Plasmodium berghei [4] and more than 60 days with Plasmodium berghei [5]. Moreover, the Resistance index in assay [6] stood at 1.1.
For the compound `Clc1ccc2c(NCCCCNc3ccnc4cc(Cl)ccc34)ccnc2c1`, the pIC50 in the assay on Plasmodium falciparum [1] is 6.41; in the assay on Plasmodium falciparum [2], 7.09. Moreover, the T-C with Plasmodium berghei [3] is 2.3 days; in the assay on Plasmodium berghei [4], 0.5 days; with Plasmodium berghei [5], 5.6 days. Also, the Resistance index in assay [6] turned out to be 0.2.
Regarding `CCN(CC)CCCC(C)Nc1ccnc2cc(Cl)ccc12` (configuration not stated) [CHLOROQUINE], the T-C in the assay on Plasmodium berghei [3] and with Plasmodium berghei [5] was more than 60 days in each case.
`Clc1ccc2c(NCCCCCCCNc3ccnc4cc(Cl)ccc34)ccnc2c1`: the negative logarithm of the IC50 (pIC50) in the assay with Plasmodium falciparum [1] is 8.72; in the assay with Plasmodium falciparum [2], 8.37. The T-C stood at 7.2 days in the assay on Plasmodium berghei [3] and 2.6 days in the assay with Plasmodium berghei [4]. In assay [6], the Resistance index came out at 2.3.
Take `Clc1ccc2c(NCCNc3ccnc4cc(Cl)ccc34)ccnc2c1`: the results for the pIC50 in the assay on Plasmodium falciparum [1] and in the assay on Plasmodium falciparum [2] were 7.77 and 7.57, respectively. Besides, the T-C in the assay with Plasmodium berghei [3] came to 0.4 days; in the assay with Plasmodium berghei [4], 0 days; in the assay on Plasmodium berghei [5], 1.4 days. Besides, in assay [6], the Resistance index was 1.6.
For `Clc1ccc2c(NCCCNc3ccnc4cc(Cl)ccc34)ccnc2c1`, the pIC50 in the assay on Plasmodium falciparum [1] was 7.82; with Plasmodium falciparum [2], 7.08. Further, the T-C in the assay with Plasmodium berghei [3] came to 0.4 days; in the assay on Plasmodium berghei [4] it was 0.2 days; in the assay with Plasmodium berghei [5] it was 1.2 days. Moreover, in assay [6], the Resistance index was 5.5.

For orientation: pIC50 means the IC50 on a negative log10 scale, so that one unit is a factor of ten. Lower therefore signals a large IC50.

These data come from ChEMBL document CHEMBL1126070, “Bisquinolines. 1. N,N-bis(7-chloroquinolin-4-yl)alkanediamines with potential against chloroquine-resistant malaria” (J Med Chem, 1992).
